Source: ChEMBL document CHEMBL4304743, “Discovery of ( E)- N1-(3-Fluorophenyl)- N3-(3-(2-(pyridin-2-yl)vinyl)-1 H-indazol-6-yl)malonamide (CHMFL-KIT-033) as a Novel c-KIT T670I Mutant Selective Kinase Inhibitor for Gastrointestinal Stromal Tumors (GISTs)” (J Med Chem, 2019)
The source made the active and inactive calls. The rule behind the calls is not given here.

How the values were obtained:
[1] = tested on: Mast/stem cell growth factor receptor Kit (Homo sapiens), P10721 [V559A]; test: Inhibition of TEL fused c-KIT V559A mutant (unknown origin) transfected in mouse BAF3 cells assessed as growth inhibition after 72 hrs by CCK8 assay; type: cell-based
Outline: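 Tel-c-KIT-transformed BaF3 lines (IL-3 independent) kept in RPMI 1640 with 10% FBS, 2% L-glutamine and pen/strep. Cells at 1.5 to 5 × 10^4 cells/mL mixed with graded compound and incubated 72 h at 37 °C, 5% CO2. Viability by CCK-8 absorbance at 450 nm, normalized to DMSO. GI50 from dose–response fit.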

[2] = biological target: T1, Mast/stem cell growth factor receptor Kit (Homo sapiens, UniProt P10721, T670I); test: Inhibition of TEL fused wild type c-KIT T670I mutant (unknown origin) transfected in mouse BaF3 cells assessed as reduction in phosphorylation at Y703 residue after 2 hrs by Western blot analysis; type: cell-based
[3] = biological target: T1, Mast/stem cell growth factor receptor Kit; test: Inhibition of TEL fused wild type c-KIT T670I mutant (unknown origin) transfected in mouse BaF3 cells assessed as reduction in phosphorylation at Y823 residue after 2 hrs by Western blot analysis; type: cell-based
[4] = biological target: Serine/threonine-protein kinase 25 (Homo sapiens, UniProt O00506); test: Binding affinity to wild-type human partial length STK25 (V14 to H295 residues) expressed in bacterial expression system assessed as enzyme remaining activity at 1 uM by Kinomescan assay relative to control
Outline: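 KINOMEscan competition binding panel of 468 kinases and mutants, compound at 1 μM; binding reported as percent of control.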

[5] = biological target: Platelet-derived growth factor receptor alpha (Homo sapiens, UniProt P16234); test: Inhibition of wild-type human partial length PDGFRA (V575 to D1002 residues) expressed in mammalian expression system after 1 hr by Z-LYTE assay
[6] = tested on: Mast/stem cell growth factor receptor Kit (Homo sapiens), P10721 [UNDEFINED MUTATION]; test: Binding affinity to human partial length c-KIT V559D/[…] double mutant (Y545 to D952 residues) expressed in bacterial expression system assessed as enzyme remaining activity at 1 uM by Kinomescan method relative to control
Outline: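 KINOMEscan binding profile (DiscoverX) run at 1 μM against a panel of 468 kinases and mutants. Read-out is percent of control (%Ctrl) remaining bound.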

[7] = tested on: Mast/stem cell growth factor receptor Kit (Homo sapiens), P10721 [UNDEFINED MUTATION]; test: Inhibition of c-KIT 560 to 578 deletion/T670I double mutant in human GISTT1 cells assessed as reduction in c-KIT autophosphorylation at Y719 residue at 0.1 uM to 3 uM after 1 hr by Western blot analysis; type: cell-based
Outline: (§1)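 Serial compound dilutions applied for 1 h to GIST-T1, GIST-T1-T670I (CRISPR/Cas9 T670I knock-in, clone confirmed by Sanger sequencing) or GIST-5R cells in DMEM with 10% FBS. Cells then lysed and phospho-proteins detected by standard Western blotting.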

[8] = tested on: Mast/stem cell growth factor receptor Kit (Homo sapiens), P10721 [UNDEFINED MUTATION]; test: Inhibition of c-KIT 560 to 578 deletion mutant in human GISTT1 cells assessed as reduction in c-KIT autophosphorylation at Y823 residue at 0.1 uM to 3 uM after 1 hr by Western blot analysis; type: cell-based; outline: as §1
[9] = tested on: Mast/stem cell growth factor receptor Kit (Homo sapiens), P10721 [UNDEFINED MUTATION]; test: Inhibition of c-KIT 560 to 578 deletion mutant in human GISTT1 cells assessed as reduction in c-KIT autophosphorylation at Y719 residue at 0.1 uM to 3 uM after 1 hr by Western blot analysis; type: cell-based; outline: as §1
[10] = tested on: Mast/stem cell growth factor receptor Kit (Homo sapiens), P10721 [UNDEFINED MUTATION]; test: Inhibition of c-KIT 560 to 578 deletion/T670I double mutant in human GISTT1 cells assessed as reduction in c-KIT autophosphorylation at Y703 residue at 0.1 uM to 3 uM after 1 hr by Western blot analysis; type: cell-based; outline: as §1
[11] = tested on: Mast/stem cell growth factor receptor Kit (Homo sapiens), P10721 [UNDEFINED MUTATION]; test: Inhibition of c-KIT 560 to 578 deletion/T670I double mutant in human GIST5R cells assessed as reduction in AKT phosphorylation at S473 residue at 0.1 uM to 3 uM after 1 hr by Western blot analysis; type: cell-based; outline: as §1
[12] = tested on: Mast/stem cell growth factor receptor Kit (Homo sapiens), P10721 [UNDEFINED MUTATION]; test: Inhibition of c-KIT 560 to 578 deletion mutant in human GISTT1 cells assessed as reduction in ERK phosphorylation at T202/Y204 residue at 0.1 uM to 3 uM after 1 hr by Western blot analysis; type: cell-based; outline: as §1
[13] = tested on: Mast/stem cell growth factor receptor Kit (Homo sapiens), P10721 [UNDEFINED MUTATION]; test: Inhibition of c-KIT 560 to 578 deletion mutant in human GISTT1 cells assessed as reduction in S6 phosphorylation at S235/S236 residue at 0.1 uM to 3 uM after 1 hr by Western blot analysis; type: cell-based; outline: as §1
GISTT1 = test: Induction of cell cycle arrest in human GISTT1 cells harboring c-KIT 560 to 578 deletion mutant after 24 hrs; type: functional, cell-based
[14] = Half-life in mouse at 1 mg/kg, iv measured after 2 to 720 mins by LC-tandem mass spectrometry analysis; type: ADME, organism-based; conditions: in vivo
Outline: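 Mice dosed 1 mg/kg i.v. or 10 mg/kg p.o.; plasma drug levels by LC-MS/MS, parameters by noncompartmental analysis; values not from triplicate testing.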

Mus musculus [15] = test: Inhibition of c-KIT phosphorylation at Y719 residue in tumor of human GIST5R cells xenografted in nude mouse at 100 mg/kg, po administered as single dose and measured after 2 hrs; type: functional, organism-based
Outline: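 Female nu/nu mice bearing subcutaneous GIST-5R xenografts (cells in Matrigel, right flank) given one oral gavage dose of 100 mg/kg in HKI suspension (0.5% methocellulose/0.4% Tween80 in ddH2O). Tumors collected over a 2 h time course; p-c-KIT, p-ERK and p-AKT assessed by Western blot; plasma drug levels monitored in parallel.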

Mus musculus [16] = test: Inhibition of ERK phosphorylation at T202/Y204 residue in tumor of human GIST5R cells xenografted in nude mouse at 100 mg/kg, po administered as single dose and measured after 2 hrs; type: functional, organism-based
Outline: (§2)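 Female nu/nu mice bearing subcutaneous GIST-5R tumors (cells in Matrigel, right flank) given one oral dose of 100 mg/kg in 0.5% methylcellulose/0.4% Tween80. Tumors collected over a 2 h time course. p-c-KIT, p-ERK and p-AKT measured alongside plasma drug levels.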

Mus musculus [17] = test: Inhibition of AKT phosphorylation at […] residue in tumor of human GIST5R cells xenografted in nude mouse at 100 mg/kg, po administered as single dose and measured after 2 hrs; type: functional, organism-based; outline: as §2
[18] = Antitumor activity against human GIST5R cells xenografted in nude mouse assessed as tumor weight at 25 mg/kg, po administered […] via gavage for 28 days (reference value: 0.59g); type: functional
Outline: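 Female nu/nu mice (5 weeks old) given subcutaneous right-flank GIST-5R cells in Matrigel. Dosing began at tumors of 200-400 mm3; randomized, 4 mice per group. Daily oral dosing (QD) at 25, 50 or 100 mg/kg in 0.5% methylcellulose/0.4% Tween80, or vehicle alone, for 28 days. Body weight and tumor volume, (W²×L)/2, measured daily; mean±SEM.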

Sequence of Mast/stem cell growth factor receptor Kit (Homo sapiens), P10721 [UNDEFINED MUTATION] (P10721 whole entry, looked up, stated change not applied, the tested form may be a part): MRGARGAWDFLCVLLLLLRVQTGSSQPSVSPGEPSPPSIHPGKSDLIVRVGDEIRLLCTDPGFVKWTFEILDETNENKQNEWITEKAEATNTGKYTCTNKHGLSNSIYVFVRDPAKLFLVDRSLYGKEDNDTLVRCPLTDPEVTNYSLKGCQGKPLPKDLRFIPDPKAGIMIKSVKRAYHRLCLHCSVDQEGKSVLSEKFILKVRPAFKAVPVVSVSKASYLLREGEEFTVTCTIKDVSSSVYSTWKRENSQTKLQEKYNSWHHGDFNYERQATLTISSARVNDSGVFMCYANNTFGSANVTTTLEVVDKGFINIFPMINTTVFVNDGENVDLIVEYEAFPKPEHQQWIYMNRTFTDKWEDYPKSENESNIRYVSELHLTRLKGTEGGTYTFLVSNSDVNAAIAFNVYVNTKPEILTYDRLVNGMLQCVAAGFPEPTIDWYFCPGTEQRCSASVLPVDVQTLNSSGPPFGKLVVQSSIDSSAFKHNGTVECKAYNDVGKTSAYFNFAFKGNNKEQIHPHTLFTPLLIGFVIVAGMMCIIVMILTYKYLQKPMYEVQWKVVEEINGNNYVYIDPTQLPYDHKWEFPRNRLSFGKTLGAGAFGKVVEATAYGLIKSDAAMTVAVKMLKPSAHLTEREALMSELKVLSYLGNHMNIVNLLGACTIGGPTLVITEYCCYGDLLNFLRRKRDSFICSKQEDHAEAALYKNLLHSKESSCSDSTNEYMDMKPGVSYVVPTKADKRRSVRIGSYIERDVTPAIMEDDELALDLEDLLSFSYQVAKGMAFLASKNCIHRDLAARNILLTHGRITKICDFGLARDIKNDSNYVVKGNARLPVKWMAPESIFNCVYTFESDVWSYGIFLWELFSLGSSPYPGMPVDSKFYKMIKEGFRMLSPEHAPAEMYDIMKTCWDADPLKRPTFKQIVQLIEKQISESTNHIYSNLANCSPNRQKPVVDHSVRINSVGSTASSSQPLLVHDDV
T1 sequence (P10721 26-976 T670I limits assumed): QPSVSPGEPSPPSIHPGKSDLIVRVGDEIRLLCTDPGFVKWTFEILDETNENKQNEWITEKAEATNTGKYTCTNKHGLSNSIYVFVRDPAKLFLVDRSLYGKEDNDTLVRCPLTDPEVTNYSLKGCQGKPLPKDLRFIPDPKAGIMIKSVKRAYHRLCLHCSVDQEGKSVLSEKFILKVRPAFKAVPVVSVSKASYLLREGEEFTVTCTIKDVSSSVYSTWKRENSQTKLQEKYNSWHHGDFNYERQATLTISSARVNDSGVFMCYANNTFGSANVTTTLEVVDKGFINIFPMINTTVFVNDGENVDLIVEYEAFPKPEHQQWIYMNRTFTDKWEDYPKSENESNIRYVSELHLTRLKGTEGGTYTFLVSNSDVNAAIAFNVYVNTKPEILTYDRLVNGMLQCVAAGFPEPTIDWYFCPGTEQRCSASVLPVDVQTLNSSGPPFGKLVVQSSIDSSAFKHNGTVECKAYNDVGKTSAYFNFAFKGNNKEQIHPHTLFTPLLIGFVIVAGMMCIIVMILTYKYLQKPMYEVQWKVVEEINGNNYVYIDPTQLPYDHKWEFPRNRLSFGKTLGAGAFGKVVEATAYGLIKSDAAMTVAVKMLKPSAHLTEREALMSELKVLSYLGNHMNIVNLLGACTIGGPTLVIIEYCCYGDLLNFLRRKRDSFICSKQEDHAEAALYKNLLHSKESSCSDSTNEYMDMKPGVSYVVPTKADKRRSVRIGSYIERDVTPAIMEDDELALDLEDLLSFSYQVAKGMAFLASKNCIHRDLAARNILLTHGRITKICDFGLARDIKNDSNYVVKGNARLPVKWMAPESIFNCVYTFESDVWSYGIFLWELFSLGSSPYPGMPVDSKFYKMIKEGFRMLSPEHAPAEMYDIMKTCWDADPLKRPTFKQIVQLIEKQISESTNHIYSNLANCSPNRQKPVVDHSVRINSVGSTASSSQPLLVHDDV
Sequence of Serine/threonine-protein kinase 25 (O00506 whole entry, looked up, the tested form may be a part): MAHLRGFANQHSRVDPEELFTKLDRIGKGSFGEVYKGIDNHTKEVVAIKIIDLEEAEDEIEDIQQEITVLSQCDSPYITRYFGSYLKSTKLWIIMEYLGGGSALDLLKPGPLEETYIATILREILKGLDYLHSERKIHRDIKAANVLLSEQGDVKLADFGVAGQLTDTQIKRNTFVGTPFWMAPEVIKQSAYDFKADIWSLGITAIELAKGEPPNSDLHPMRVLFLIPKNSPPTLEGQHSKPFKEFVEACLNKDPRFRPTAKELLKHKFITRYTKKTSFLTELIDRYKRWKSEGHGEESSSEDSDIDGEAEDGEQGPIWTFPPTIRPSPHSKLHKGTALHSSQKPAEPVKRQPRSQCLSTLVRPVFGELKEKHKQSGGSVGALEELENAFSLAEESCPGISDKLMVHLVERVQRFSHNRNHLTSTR
Sequence of Mast/stem cell growth factor receptor Kit (Homo sapiens), P10721 [V559A] (P10721 whole entry V559A, the tested form may be a part): as the sequence (P10721 whole entry, looked up, stated change not applied, the tested form may be a part) above, with V559A counted along it
Sequence of Platelet-derived growth factor receptor alpha (P16234 whole entry, the tested form may be a part): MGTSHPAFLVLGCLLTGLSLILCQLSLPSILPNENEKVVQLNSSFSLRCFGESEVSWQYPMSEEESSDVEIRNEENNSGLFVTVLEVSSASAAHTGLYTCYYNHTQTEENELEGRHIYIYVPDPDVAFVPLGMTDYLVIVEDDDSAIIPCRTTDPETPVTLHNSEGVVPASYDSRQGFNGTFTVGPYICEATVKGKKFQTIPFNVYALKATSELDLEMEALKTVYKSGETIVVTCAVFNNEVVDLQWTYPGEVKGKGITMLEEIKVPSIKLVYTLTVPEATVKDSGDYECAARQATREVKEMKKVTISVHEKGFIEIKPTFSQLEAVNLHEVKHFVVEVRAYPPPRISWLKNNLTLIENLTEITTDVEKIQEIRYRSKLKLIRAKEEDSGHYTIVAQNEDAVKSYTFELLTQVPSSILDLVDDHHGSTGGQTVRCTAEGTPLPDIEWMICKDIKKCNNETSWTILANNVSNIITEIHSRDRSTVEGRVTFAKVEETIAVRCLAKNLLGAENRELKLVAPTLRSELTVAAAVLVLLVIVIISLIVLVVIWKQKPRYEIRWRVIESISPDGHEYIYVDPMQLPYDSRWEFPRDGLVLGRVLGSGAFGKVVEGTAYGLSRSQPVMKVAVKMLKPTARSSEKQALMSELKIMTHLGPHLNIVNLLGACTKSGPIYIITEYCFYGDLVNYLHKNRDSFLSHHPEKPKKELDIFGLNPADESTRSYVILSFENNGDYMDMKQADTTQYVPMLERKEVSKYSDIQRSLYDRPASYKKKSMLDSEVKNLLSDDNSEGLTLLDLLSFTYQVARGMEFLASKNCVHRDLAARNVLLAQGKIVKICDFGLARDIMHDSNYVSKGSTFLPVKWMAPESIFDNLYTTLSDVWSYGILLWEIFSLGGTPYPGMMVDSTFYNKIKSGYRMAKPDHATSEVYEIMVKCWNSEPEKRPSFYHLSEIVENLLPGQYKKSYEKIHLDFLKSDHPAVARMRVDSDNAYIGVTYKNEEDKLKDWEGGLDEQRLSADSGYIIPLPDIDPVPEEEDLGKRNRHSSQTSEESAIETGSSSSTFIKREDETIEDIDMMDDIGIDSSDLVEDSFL

O=C(CC(=O)Nc1ccc2c(/C=C/c3ccccn3)n[nH]c2c1)Nc1cccc(F)c1
GI50 [1]: 31 nM
EC50 [2]: 77 nM
EC50 [3]: 34 nM
Activity [4]: 0%
IC50 [5]: 7780 nM
Activity [6]: < 1%
inhibition [7]: Active
inhibition [8]: Active
inhibition [9]: Active
inhibition [10]: Active
inhibition [11]: Active
inhibition [12]: Active
inhibition [13]: Active
Activity (GISTT1): Dose-dependent effect
half-life [14]: 4.9 h
inhibition (Mus musculus [15]): inactive
inhibition (Mus musculus [16]): inactive
inhibition (Mus musculus [17]): inactive
Activity [18]: 0.33 g
